We go through six compounds from ChEMBL document CHEMBL4364287, “Enhanced Inhibition of Influenza A Virus Adhesion by Di- and Trivalent Hemagglutinin Inhibitors” (J Med Chem, 2019).

Data set [1] is described as follows: Inhibition of sensor loaded biotinylated-LAMP1 binding to Influenza A virus (A/Netherlands/178/1995(H3N2)) H3 hemagglutinin expressed in Influenza virus WU95 in presence of NA inhibitor oseltamivir carboxylate by biolayer interferometric analysis. Summed up:
(§1)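 OctetRed BLI: streptavidin sensors were saturated with biotinylated LAMP1 in PBS pH 7.4. They were dipped into WU95 (8 HAU, 2.5 × 10^8 particles per well) preincubated 4 h at room temperature with compound and 10 µM (end concentration) oseltamivir carboxylate. Initial binding rate was compared with a no-compound control.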

Data set [2] deals with Influenza A virus (A/Netherlands/178/1995(H3N2)). The data set can be described thus: Potency index, ratio of compound 7 IC50 to test compound IC50 for inhibition of sensor loaded biotinylated-LAMP1 binding to Influenza A virus (A/Netherlands/178/1995(H3N2)) H3 hemagglutinin expressed in Influenza virus WU95.
Data set [3] deals with Influenza A virus (A/Bilthoven/1761/1976(H3N2)). Briefly: Inhibition of sensor loaded biotinylated-LAMP1 binding to Influenza A virus (A/Bilthoven/1761/1976(H3N2)) H3 hemagglutinin expressed in Influenza virus VI75 at 3 uM by biolayer interferometric analysis. Put shortly:
(§2)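 BLI with streptavidin sensors loaded to saturation with biotinylated LAMP1 (PBS, pH 7.4). VI75 virus was preincubated 4 h at room temperature with 3 µM compound, without or with 10 µM oseltamivir carboxylate. Initial virus binding rate was compared with a compound-free control.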

Data set [4] has the same test system. Briefly: Inhibition of sensor loaded biotinylated-LAMP1 binding to Influenza A virus (A/Bilthoven/1761/1976(H3N2)) H3 hemagglutinin expressed in Influenza virus VI75 at 3 uM in presence of NA inhibitor oseltamivir carboxylate by biolayer interferometric analysis. Summed up: as §2
In general terms: In BLI a coated tip is dipped into the sample, and binding shifts an interference pattern.

In data set [5] the test system is Influenza A virus. The data set can be described thus: Antiviral activity against Influenza A virus WU95 expressing Influenza A virus (A/Netherlands/178/1995(H3N2)) H3 hemagglutinin infected in MDCK2 cells preincubated with virus for 4 hrs followed by cell infection and measured at 7 hrs post-infection by DAPI staining-based assay. In kind it is functional, organism-based. Put shortly: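 Single-cycle infection: WU95 in Opti-mem was preincubated 4 h at room temperature with varying compound concentrations. Confluent MDCK-II cells were inoculated in triplicate at MOI 0.005 and fixed at 7 h post-infection in methanol (−20 °C, 5 min). Cells were immunostained for nucleoprotein (HB65, Alexa 488 secondary), counterstained with DAPI, and infected cells per well were counted.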

Data set [6] has as its system MDCK-II. Briefly: Cytotoxicity against MDCK2 cells assessed as reduction in cell viability measured after 24 hrs by WST1 assay. In kind it is cell-based, Canis lupus familiaris. The following applies: dog. Summed up:
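MDCK-II cells were incubated 24 h in Opti-mem with compounds at different concentrations. Cell number and viability were then read by WST-1 assay.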
Background: Tetrazolium dyes change colour on reduction, which living cells bring about.

The test system of data set [7] is Influenza A virus. Briefly: Antiviral activity against Influenza A virus WU95 expressing Influenza A virus (A/Netherlands/178/1995(H3N2)) H3 hemagglutinin infected in MDCK2 cells assessed as reduction in virus-induced cytopathogenicity preincubated with virus for 4 hrs followed by cell infection and measured after 3 days by DAPI staining-based assay. In kind it is functional, organism-based. Put shortly:
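WU95 virus was preincubated 4 h at room temperature in Opti-mem with varying compound concentrations. It was then inoculated onto confluent MDCK-II cells at MOI 0.005 and held 3 days with 1 µg/ml TPCK-trypsin to allow multiple rounds of infection. Cells were fixed and DAPI-stained, and monolayers inspected visually; absence of stained cells was taken as cell killing.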
(In general: Damage to the host cells serves as the signal in cytopathic effect assays.)

The test system of data set [8] is Influenza A virus (A/Netherlands/178/1995(H3N2)). The data set can be described thus: Inhibition of sensor loaded biotinylated-LAMP1 binding to Influenza A virus (A/Netherlands/178/1995(H3N2)) H3 hemagglutinin expressed in Influenza virus WU95 at 3 uM in presence of NA inhibitor oseltamivir carboxylate by biolayer interferometric analysis. Put shortly: as §1
The test system of data set [9] is Influenza A virus. Briefly: Antiviral activity against Influenza A virus WU95 expressing Influenza A virus (A/Netherlands/178/1995(H3N2)) H3 hemagglutinin infected in MDCK2 cells at 20 nM preincubated with virus for 4 hrs followed by cell infection and measured after 2 hrs by DAPI staining-based assay. The data set is classed as functional, organism-based. Summed up:
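WU95 was preincubated 4 h at room temperature in Opti-mem with or without 15 µM compound, ±10 µM oseltamivir carboxylate. The mixture was diluted 500-fold onto confluent MDCK-II for 2 h, giving end concentrations of 30 nM compound, 20 nM OC and MOI 0.01. Cells were washed, kept overnight at 37 °C with 10 nM bafilomycin, then fixed and nucleoprotein-immunostained.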

Data set [10] in a line: Inhibition of Influenza A virus (A/Netherlands/178/1995(H3N2)) H3 hemagglutinin expressed in Influenza virus WU95 assessed as reduction in human erythrocytes hemagglutination preincubated for 4 hrs followed by erythrocytes addition and measured after 2 hrs. In kind it is cell-based. Put shortly:
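Four hemagglutination units of virus were preincubated 4 h at room temperature with limiting compound dilutions in the presence of oseltamivir carboxylate. Then 0.5% (v/v) erythrocytes were added for 2 h at 4 °C. The lowest inhibiting concentration was recorded; two experiments were run in duplicate and means are reported.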

Data set [11] deals with Influenza A virus (A/Netherlands/178/1995(H3N2)). Briefly: Potency index, ratio of compound 8 IC50 to test compound IC50 for Inhibition of Influenza A virus (A/Netherlands/178/1995(H3N2)) H3 hemagglutinin expressed in Influenza virus WU95 assessed as reduction in human erythrocytes hemagglutination. In kind it is cell-based.
Data set [12] has the same test system. The data set can be described thus: Inhibition of sensor loaded biotinylated-LAMP1 binding to Influenza A virus (A/Netherlands/178/1995(H3N2)) H3 hemagglutinin expressed in Influenza virus WU95 at 20 uM in presence of NA inhibitor oseltamivir carboxylate by biolayer interferometric analysis. Put shortly:
as §1

As usually defined, the IC50 is the concentration at which inhibition is half-maximal. The term Ki denotes the equilibrium dissociation constant of an inhibitor or competing ligand from its target.

Calls of active or inactive are those of the source. No cut-off for these calls is given here.

In the case of `CC(=O)N[C@H]1[C@H]([C@H](O)[C@H](O)CO)O[C@@](OC[C@H]2O[C@@H](O[C@H]3[C@H](O)[C@@H](O)[C@H](OCc4cn([C@@H]5O[C@H](CO)[C@@H](n6cc(-c7ccc(-c8cn([C@H]9[C@H](O)[C@@H](O)[C@H](n%10cc(CO[C@@H]%11O[C@H](CO)[C@@H](O[C@@H]%12O[C@H](CO[C@]%13(C(=O)O)C[C@H](O)[C@@H](NC(C)=O)[C@H]([C@H](O)[C@H](O)CO)O%13)[C@H](O)[C@H](O)[C@H]%12O)[C@H](O)[C@H]%11O)nn%10)O[C@@H]9CO)nn8)cc7)nn6)[C@H](O)[C@H]5O)nn4)O[C@@H]3CO)[C@H](O)[C@@H](O)[C@H]2O)(C(=O)O)C[C@@H]1O`, the IC50 in data set [1] is 13 µM. The Ratio IC50 in data set [2] was 23.

Take `CC(=O)N[C@H]1[C@H](O[C@H]2[C@@H](O)[C@@H](CO)O[C@@H](O[C@H]3[C@H](O)[C@@H](O)[C@H](OCc4cn(CCCC(=O)Nc5cccc(-c6cc(-c7cccc(NC(=O)CCCn8cc(CO[C@@H]9O[C@H](CO)[C@@H](O[C@@H]%10O[C@H](CO)[C@H](O)[C@H](O[C@@H]%11O[C@H](CO)[C@@H](O[C@@H]%12O[C@H](CO[C@]%13(C(=O)O)C[C@H](O)[C@@H](NC(C)=O)[C@H]([C@H](O)[C@H](O)CO)O%13)[C@H](O)[C@H](O)[C@H]%12O)[C@H](O)[C@H]%11NC(C)=O)[C@H]%10O)[C@H](O)[C@H]9O)nn8)c7)cc(-c7cccc(NC(=O)CCCn8cc(CO[C@@H]9O[C@H](CO)[C@@H](O[C@@H]%10O[C@H](CO)[C@H](O)[C@H](O[C@@H]%11O[C@H](CO)[C@@H](O[C@@H]%12O[C@H](CO[C@]%13(C(=O)O)C[C@H](O)[C@@H](NC(C)=O)[C@H]([C@H](O)[C@H](O)CO)O%13)[C@H](O)[C@H](O)[C@H]%12O)[C@H](O)[C@H]%11NC(C)=O)[C@H]%10O)[C@H](O)[C@H]9O)nn8)c7)c6)c5)nn4)O[C@@H]3CO)[C@@H]2O)O[C@H](CO)[C@@H](O[C@@H]2O[C@H](CO[C@]3(C(=O)O)C[C@H](O)[C@@H](NC(C)=O)[C@H]([C@H](O)[C@H](O)CO)O3)[C@H](O)[C@H](O)[C@H]2O)[C@@H]1O`: the inhibition result in data set [3], in [4] and in data set [8] was “Active” throughout. In addition, the half-maximal inhibitory concentration (IC50) turned out to be 15 µM in data set [5] and 4.3 µM in data set [1]. Also, in [6], the Activity result was “Non-Toxic”. Besides, the outcome in data set [7] was Active. The Ratio IC50 in data set [2] was found to be 71.

Consider `CCC(CC)O[C@@H]1C=C(C(=O)O)C[C@H](N)[C@H]1NC(C)=O`, for which the outcome in data set [9] was Active.

Consider `C#CCO[C@@H]1O[C@H](CO)[C@@H](O[C@@H]2O[C@H](CO[C@]3(C(=O)O)C[C@H](O)[C@@H](NC(C)=O)[C@H]([C@H](O)[C@H](O)CO)O3)[C@H](O)[C@H](O)[C@H]2O)[C@H](O)[C@H]1NC(C)=O`, for which the IC50 in [1] came to 304 µM.

For `CC(=O)N[C@H]1[C@H]([C@H](O)[C@H](O)CO)O[C@@](OC[C@H]2O[C@@H](O[C@H]3[C@H](O)[C@@H](O)[C@H](OCc4cn(CCCC(=O)Nc5cccc(-c6cc(-c7cccc(NC(=O)CCCn8cc(CO[C@@H]9O[C@H](CO)[C@@H](O[C@@H]%10O[C@H](CO[C@]%11(C(=O)O)C[C@H](O)[C@@H](NC(C)=O)[C@H]([C@H](O)[C@H](O)CO)O%11)[C@H](O)[C@H](O)[C@H]%10O)[C@H](O)[C@H]9O)nn8)c7)cc(-c7cccc(NC(=O)CCCn8cc(CO[C@@H]9O[C@H](CO)[C@@H](O[C@@H]%10O[C@H](CO[C@]%11(C(=O)O)C[C@H](O)[C@@H](NC(C)=O)[C@H]([C@H](O)[C@H](O)CO)O%11)[C@H](O)[C@H](O)[C@H]%10O)[C@H](O)[C@H]9O)nn8)c7)c6)c5)nn4)O[C@@H]3CO)[C@H](O)[C@@H](O)[C@H]2O)(C(=O)O)C[C@@H]1O`, the Ki in [10] turned out to be 53 µM. Moreover, the values for the Ratio IC50 in data set [11] and in data set [2] were 7 and 20, respectively. Besides, in [1], the half-maximal inhibitory concentration (IC50) turned out to be 15 µM.

As for `CC(=O)N[C@H]1[C@H](O[C@H]2[C@@H](O)[C@@H](CO)O[C@@H](O[C@H]3[C@H](O)[C@@H](O)[C@H](n4cc(-c5ccc(-c6cn(CCCC(=O)Nc7cccc(-c8cc(-c9cccc(NC(=O)CCCn%10cc(-c%11ccc(-c%12cn([C@@H]%13O[C@H](CO)[C@@H](O[C@@H]%14O[C@H](CO)[C@H](O)[C@H](O[C@@H]%15O[C@H](CO)[C@@H](O[C@@H]%16O[C@H](CO)[C@H](O)[C@H](O)[C@H]%16O)[C@H](O)[C@H]%15NC(C)=O)[C@H]%14O)[C@H](O)[C@H]%13O)nn%12)cc%11)nn%10)c9)cc(-c9cccc(NC(=O)CCCn%10cc(-c%11ccc(-c%12cn([C@@H]%13O[C@H](CO)[C@@H](O[C@@H]%14O[C@H](CO)[C@H](O)[C@H](O[C@@H]%15O[C@H](CO)[C@@H](O[C@@H]%16O[C@H](CO)[C@H](O)[C@H](O)[C@H]%16O)[C@H](O)[C@H]%15NC(C)=O)[C@H]%14O)[C@H](O)[C@H]%13O)nn%12)cc%11)nn%10)c9)c8)c7)nn6)cc5)nn4)O[C@@H]3CO)[C@@H]2O)O[C@H](CO)[C@@H](O[C@@H]2O[C@H](CO)[C@H](O)[C@H](O)[C@H]2O)[C@@H]1O`, the inhibition entry in [12] was “inactive”.
